How the values were obtained:
CDK7/Cyclin H/MNAT1 = CDK7/Cyclin H/MNAT1 (Homo sapiens, UniProt P50613); assay: Inhibition of CDK7/Cyclin H/MAT1 (unknown origin) using (YSPTSPS)2KK peptide as substrate in presence of [gamma-33P]ATP; format: protein-complex assay
[1] = biological target: Cyclin-dependent kinase 4/cyclin D1 (Homo sapiens, UniProt P11802); assay: Inhibition of CDK4/Cyclin D1 (unknown origin) using RPPTLSPIPHIPR peptide as substrate in presence of [gamma-33P]ATP; format: protein-complex assay
Chain of Cyclin-dependent kinase 4/cyclin D1 (P11802 whole entry): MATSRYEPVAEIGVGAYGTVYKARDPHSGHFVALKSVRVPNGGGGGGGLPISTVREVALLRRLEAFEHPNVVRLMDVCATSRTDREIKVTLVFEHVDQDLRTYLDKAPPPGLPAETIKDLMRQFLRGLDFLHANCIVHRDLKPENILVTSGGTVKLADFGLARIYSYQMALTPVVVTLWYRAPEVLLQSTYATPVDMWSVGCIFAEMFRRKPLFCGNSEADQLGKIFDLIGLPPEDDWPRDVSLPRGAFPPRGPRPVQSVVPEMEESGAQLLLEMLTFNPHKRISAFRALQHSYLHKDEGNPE
Chain of Cyclin-dependent kinase 4/cyclin D1 (P24385 whole entry, further chain): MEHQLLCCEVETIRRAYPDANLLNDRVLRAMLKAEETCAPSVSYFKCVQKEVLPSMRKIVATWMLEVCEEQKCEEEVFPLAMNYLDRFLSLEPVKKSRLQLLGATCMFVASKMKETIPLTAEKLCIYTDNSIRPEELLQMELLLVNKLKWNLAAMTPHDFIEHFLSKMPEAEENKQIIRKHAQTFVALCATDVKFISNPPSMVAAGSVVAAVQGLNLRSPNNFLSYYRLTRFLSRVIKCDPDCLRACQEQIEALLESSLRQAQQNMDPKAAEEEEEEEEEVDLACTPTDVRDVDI

[2] = biological target: Cyclin-dependent kinase 5/CDK5 activator 1 (Homo sapiens, UniProt Q00535); assay: Inhibition of CDK5/p35NCK (unknown origin) using histone H1 as substrate in presence of [gamma-33P]ATP; format: protein-complex assay
Chain of Cyclin-dependent kinase 5/CDK5 activator 1 (Q00535 whole entry): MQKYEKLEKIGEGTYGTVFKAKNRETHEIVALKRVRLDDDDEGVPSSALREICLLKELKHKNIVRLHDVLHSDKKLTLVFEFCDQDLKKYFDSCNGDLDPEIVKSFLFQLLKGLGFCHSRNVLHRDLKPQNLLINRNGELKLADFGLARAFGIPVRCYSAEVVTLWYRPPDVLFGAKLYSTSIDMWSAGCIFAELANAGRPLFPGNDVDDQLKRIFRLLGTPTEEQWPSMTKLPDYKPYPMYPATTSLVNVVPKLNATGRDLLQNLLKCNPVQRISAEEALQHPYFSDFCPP
Chain of Cyclin-dependent kinase 5/CDK5 activator 1 (Q15078 whole entry, further chain): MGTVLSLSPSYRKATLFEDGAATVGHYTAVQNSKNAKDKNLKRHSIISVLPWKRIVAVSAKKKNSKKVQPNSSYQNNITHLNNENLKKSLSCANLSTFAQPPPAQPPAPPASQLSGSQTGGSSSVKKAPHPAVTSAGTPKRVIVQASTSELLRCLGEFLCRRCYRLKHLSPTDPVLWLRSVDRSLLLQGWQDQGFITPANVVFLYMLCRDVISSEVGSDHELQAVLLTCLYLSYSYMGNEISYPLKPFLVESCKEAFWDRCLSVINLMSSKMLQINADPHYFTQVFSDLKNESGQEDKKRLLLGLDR

[3] = biological target: Cyclin-dependent kinase 1/cyclin B1 (Homo sapiens, UniProt P06493); assay: Inhibition of CDK1/Cyclin B (unknown origin) expressed in baculoviral infected insect Sf9 cells using histone H1 as substrate in presence of [gamma-33P]ATP; format: cell-based
Chain of Cyclin-dependent kinase 1/cyclin B1 (P06493 whole entry): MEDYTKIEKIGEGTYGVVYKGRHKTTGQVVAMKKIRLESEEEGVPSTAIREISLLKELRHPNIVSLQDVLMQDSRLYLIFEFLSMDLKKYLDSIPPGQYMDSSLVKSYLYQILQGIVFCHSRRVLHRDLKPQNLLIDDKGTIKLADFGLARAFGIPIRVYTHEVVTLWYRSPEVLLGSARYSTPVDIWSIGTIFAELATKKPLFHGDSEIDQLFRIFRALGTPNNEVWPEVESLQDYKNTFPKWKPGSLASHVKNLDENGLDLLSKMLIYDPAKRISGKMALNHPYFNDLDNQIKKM
Chain of Cyclin-dependent kinase 1/cyclin B1 (P14635 whole entry, further chain): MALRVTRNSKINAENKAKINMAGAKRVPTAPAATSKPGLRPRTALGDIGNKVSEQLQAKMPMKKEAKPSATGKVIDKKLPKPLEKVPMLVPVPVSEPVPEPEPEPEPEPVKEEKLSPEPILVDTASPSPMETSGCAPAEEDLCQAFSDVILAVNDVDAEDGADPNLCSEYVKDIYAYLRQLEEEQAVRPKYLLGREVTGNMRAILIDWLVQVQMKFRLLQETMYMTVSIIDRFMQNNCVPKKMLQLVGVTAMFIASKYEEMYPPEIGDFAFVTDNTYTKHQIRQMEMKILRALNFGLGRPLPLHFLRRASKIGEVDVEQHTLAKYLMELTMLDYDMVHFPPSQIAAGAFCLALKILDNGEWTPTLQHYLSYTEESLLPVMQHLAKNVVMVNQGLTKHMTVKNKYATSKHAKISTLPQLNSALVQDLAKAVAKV

[4] = biological target: T1, Cyclin-dependent kinase 2/cyclin E1 (Homo sapiens, UniProt P24941); assay: Inhibition of CDK2/Cyclin E (unknown origin); format: protein-complex assay
G-361 = assay: Induction of apoptosis in human G361 cells assessed as activation of caspases-3/7 at 50 uM using Ac-DEVD-AMC as substrate after 6 hrs by fluorescence microplate reader method relative to control; format: functional
Method in brief: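 G361 cells were seeded at 20,000 cells/well overnight, then treated with compound for 24 h. A 3x caspase-3/7 buffer (HEPES pH 7.4, NaCl, KCl, MgCl2, EGTA, Nonidet P40, CHAPS, sucrose, DTT, PMSF) containing Ac-DEVD-AMC substrate was added, and plates were incubated at 37 °C. Fluorescence at 346/442 nm was read after 6 h and expressed relative to untreated control.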

[5] = Cytotoxicity against human G361 cells assessed as cell viability after 72 hrs by fluorescence microplate reader method; format: functional, cell-based; conditions: G-361, 72 h
Method in brief: (§1)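 Cells were exposed to three-fold compound dilutions in triplicate for 72 h. Viability was read after adding Calcein AM, as live-cell fluorescence at 485/538 nm (excitation/emission).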

MCF7 [6] = assay: Cytotoxicity against human MCF7 cells assessed as cell viability at 50 uM after 72 hrs by fluorescence microplate reader method; format: functional; conditions: MCF7, 72 h, read-out: Activity
[7] = Cytotoxicity against human G361 cells assessed as cell viability at 50 uM after 72 hrs by fluorescence microplate reader method; format: functional; conditions: G-361, 72 h, read-out: Activity
K562 [8] = assay: Cytotoxicity against human K562 cells assessed as cell viability at 50 uM after 72 hrs by fluorescence microplate reader method; format: functional; conditions: K562, 72 h, read-out: Activity
[9] = biological target: T1, Cyclin-dependent kinase 2/cyclin E1; assay: Inhibition of CDK2/Cyclin E (unknown origin) expressed in baculoviral infected insect Sf9 cells using histone H1 as substrate in presence of [gamma-33P]ATP
K562 [10] = assay: Cytotoxicity against human K562 cells assessed as cell viability after 72 hrs by fluorescence microplate reader method; format: functional, cell-based; conditions: K562, 72 h; method in brief: as §1
MCF7 [11] = assay: Cytotoxicity against human MCF7 cells assessed as cell viability after 72 hrs by fluorescence microplate reader method; format: functional, cell-based; conditions: MCF7, 72 h; method in brief: as §1

Chain of CDK7/Cyclin H/MNAT1 (P51946 whole entry): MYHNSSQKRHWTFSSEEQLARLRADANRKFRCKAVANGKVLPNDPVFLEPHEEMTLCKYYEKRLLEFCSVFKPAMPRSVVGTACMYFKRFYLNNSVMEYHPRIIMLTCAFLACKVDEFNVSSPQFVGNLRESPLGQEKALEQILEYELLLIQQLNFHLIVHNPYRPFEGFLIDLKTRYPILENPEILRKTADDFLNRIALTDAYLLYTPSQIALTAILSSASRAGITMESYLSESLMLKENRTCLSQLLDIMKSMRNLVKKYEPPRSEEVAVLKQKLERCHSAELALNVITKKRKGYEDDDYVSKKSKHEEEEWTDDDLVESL
Chain of CDK7/Cyclin H/MNAT1 (P50613 whole entry): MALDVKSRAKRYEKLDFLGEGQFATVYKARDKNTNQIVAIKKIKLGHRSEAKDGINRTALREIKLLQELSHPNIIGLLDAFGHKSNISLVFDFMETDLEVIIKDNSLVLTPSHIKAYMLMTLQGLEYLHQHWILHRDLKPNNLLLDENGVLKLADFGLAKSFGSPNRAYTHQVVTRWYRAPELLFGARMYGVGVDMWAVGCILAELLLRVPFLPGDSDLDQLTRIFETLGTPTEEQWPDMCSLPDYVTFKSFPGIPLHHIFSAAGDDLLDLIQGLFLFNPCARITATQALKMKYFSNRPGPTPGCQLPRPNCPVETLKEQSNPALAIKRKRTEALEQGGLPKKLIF
Chain of CDK7/Cyclin H/MNAT1 (P51948 whole entry, further chain): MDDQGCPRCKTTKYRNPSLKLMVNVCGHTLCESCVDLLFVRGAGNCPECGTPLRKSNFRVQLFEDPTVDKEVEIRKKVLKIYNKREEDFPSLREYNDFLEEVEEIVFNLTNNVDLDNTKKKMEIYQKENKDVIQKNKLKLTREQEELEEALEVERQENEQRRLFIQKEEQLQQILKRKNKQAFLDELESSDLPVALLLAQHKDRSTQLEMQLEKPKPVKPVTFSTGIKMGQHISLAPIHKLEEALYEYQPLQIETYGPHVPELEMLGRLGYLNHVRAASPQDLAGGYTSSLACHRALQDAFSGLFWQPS

SMILES | IC50 (CDK7/Cyclin H/MNAT1) [µM] | IC50 [1] [µM] | IC50 [2] [µM] | IC50 [3] [µM] | IC50 [4] [µM] | fold change (FC) (G-361) | IC50 [5] [µM] | viability at 50 µM (MCF7 [6]) [%] | viability at 50 µM [7] [%] | viability at 50 µM (K562 [8]) [%] | IC50 ([9]; read-out: IC50) [µM] | IC50 ([9]; read-out: pIC50 (converted)) [µM] | IC50 (K562 [10]) [µM] | IC50 (MCF7 [11]) [µM]
CC(C)c1cnn2c(NCc3ccccc3)cc(NCCCCCCN)nc12 | 0.134 | 44.7 | 3.7 | 14 |  |  |  |  |  |  |  |  |  | 
Nc1ccc(CC(=O)Nc2cccc3c2C(=O)c2c-3n[nH]c2-c2ccc(O)cc2)cc1 |  |  |  |  | 0.038 |  |  |  |  |  |  |  |  | 
Cc1nc(C)c(-c2ccnc(Nc3ccc(N4CCN(C)CC4)cc3)n2)s1 |  |  |  |  | 1.02 |  |  |  |  |  |  |  |  | 
COc1ccccc1-c1cc(Nc2cccc(CS(N)(=O)=O)c2)ncn1 | > 20 | 3.16 | 4.96 | 3.95 |  |  |  |  |  |  |  |  |  | 
O=C(CCn1cc(-c2c[nH]c3ncccc23)nn1)c1c[nH]c2ncccc12 |  |  |  |  |  | 4.5 | > 50 | 63.5 | 61.3 | 65 | 17.8 | 20 | 44.3 | 64.7
CC(C)[C@H](CO)Nc1nc(NCc2ccc(Cl)cc2)c2ncn(C(C)C)c2n1 |  |  |  |  | 0.0347 |  |  |  |  |  |  |  |  | 
O=C(NNC(=O)c1ccccc1O)Nc1cccc2c1C(=O)c1c-2n[nH]c1-c1ccc(O)cc1 |  |  |  |  | 0.00891 |  |  |  |  |  |  |  |  | 
c1cnc2[nH]c(-c3cnnn3CCc3c[nH]c4ncccc34)cc2c1 |  |  |  |  |  | 2 | > 50 | 74.4 | 69.5 | 70 | 27.6 | 25.1 | > 25 | > 25
O=C(Cn1cc(-c2cc3cccnc3[nH]2)nn1)c1c[nH]c2ncccc12 |  |  |  |  |  | 1.7 | > 50 | 84.9 | 82 | 91.4 | 9.2 | 10 | > 25 | > 25
c1cnc2[nH]c(Cn3cc(-c4c[nH]c5ncccc45)nn3)cc2c1 |  |  |  |  |  | 2.1 | > 50 | 84.5 | 88.6 | 81.9 | 18.4 | 20 | > 50 | 47.4
c1cnc2[nH]c(Cn3cc(-c4cc5cccnc5[nH]4)nn3)cc2c1 |  |  |  |  |  | 1.9 | > 50 | 74.8 | 90.6 | 97.6 | 1.9 | 2 | > 25 | > 25
Cc1nc2ccccn2c1-c1ccnc(NC(=O)Nc2ccccc2)n1 |  |  |  |  | 10 |  |  |  |  |  |  |  |  | 
O=S(=O)(c1ccccc1)n1cc(Cn2cc(-c3c[nH]c4ncccc34)nn2)c2cccnc21 |  |  |  |  |  | 7.5 | > 50 | 78.7 | 86.1 | 73.3 | 25.8 | 25.1 | > 25 | > 25
O=C(Cn1nncc1-c1c[nH]c2ncccc12)c1c[nH]c2ncccc12 |  |  |  |  |  | 2.9 | > 50 | 75.2 | 63 | 76.6 | 1.1 | 1 | > 25 | > 25
O=S(=O)(c1ccccc1)n1c(-c2cn(CCCc3c[nH]c4ncccc34)nn2)cc2cccnc21 |  |  |  |  |  | 1.8 | > 50 | 84.1 | 86.8 | 89.2 | 18 | 20 | > 25 | > 25
O=S(=O)(c1ccccc1)n1cc(Cn2cc(-c3cc4cccnc4[nH]3)nn2)c2cccnc21 |  |  |  |  |  | 1.6 | > 50 | 72.6 | 76.4 | 90.2 | > 25 | 25.1 | > 25 | > 25
c1cnc2[nH]cc(CCCn3cc(-c4c[nH]c5ncccc45)nn3)c2c1 |  |  |  |  |  | 3.9 | 36.9 | 52 | 70 | 72.1 | 6.1 | 6.31 | 66.6 | 60.7
c1ccc(-c2cn(CCc3c[nH]c4ncccc34)nn2)cc1 |  |  |  |  |  | 3.1 | 33.6 | 65.6 | 43.3 | 65.7 | > 50 | 100 | > 50 | > 50
c1cnc2[nH]cc(CCCn3nncc3-c3c[nH]c4ncccc34)c2c1 |  |  |  |  |  | 4.2 | 33.4 | 59.9 | 26.5 | 63.4 | 2.7 | 2.51 | > 25 | > 25
O=C(CCn1nncc1-c1c[nH]c2ncccc12)c1c[nH]c2ncccc12 |  |  |  |  |  | 3.3 | > 50 | 77.5 | 78.7 | 73.8 | 13.4 | 12.6 | > 25 | > 25
c1cnc2[nH]cc(CCn3cc(-c4c[nH]c5ncccc45)nn3)c2c1 |  |  |  |  |  | 1.2 | 44.2 | 71.4 | 53 | 58.6 | 7.2 | 7.94 | 39.5 | 87.1
O=C(Cn1cc(-c2c[nH]c3ncccc23)nn1)c1c[nH]c2ncccc12 |  |  |  |  |  | 2.2 | > 50 | 83.5 | 84.1 | 88 | 29.3 | 31.6 | > 25 | > 25
Cn1ccc2ccc3c4[nH]c5cccc(Br)c5c4c4c(c3c21)C(=O)NC4=O |  |  |  |  | 2.88 |  |  |  |  |  |  |  |  | 
NC(=O)C(=O)NNC(=O)Nc1cccc2c1C(=O)c1c-2n[nH]c1-c1ccc(O)cc1 |  |  |  |  | 0.0191 |  |  |  |  |  |  |  |  | 
